# EBI2 block = blocks human EBI2 receptor beta-arrestin signaling; P32249; EBI2 beta-arrestin recruitment, luminescence, 7a,25-OHC stimulated; inhibition, % at 5 µM; 360,000 compounds, 0.81% hits; in the data active = inhibition above about 38%;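 note: enzyme fragment complementation signal reports receptor beta-arrestin coupling in cells; 0% = agonist plus DMSO wells and 100% = wells without agonist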
# APJ antagonist = antagonists of human APJ apelin receptor | P35414 | 330,000 compounds, 0.32% hits | inhibition, % at 20 µM | CHO-K1 APJ beta-arrestin complementation, luminescence;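 active = inhibition above about 40% at 20 µM, limit read from the data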;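 note: cells challenged with 10 nM apelin-13 agonist together with compound; plate controls were apelin-13 plus DMSO wells for no effect and DMSO wells lacking apelin-13 for full effect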
# CCR6 antag = CCR6 (human) receptor antagonism; P51684; AID 493098; inhibition, % at 20 µM; 340,000 compounds, 0.49% hits; CHO-K1 CCR6 PathHunter beta-arrestin, luminescence, CCL20-stimulated;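 active = compounds whose inhibition of the agonist-driven luminescence signal at 20 µM reaches about 50%, limit read from the data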;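 note: cells stimulated with CCL20 at 14 nM final; plate controls were DMSO with CCL20 for no effect and DMSO without agonist for full effect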
# Target sequence (P51684 whole entry, looked up): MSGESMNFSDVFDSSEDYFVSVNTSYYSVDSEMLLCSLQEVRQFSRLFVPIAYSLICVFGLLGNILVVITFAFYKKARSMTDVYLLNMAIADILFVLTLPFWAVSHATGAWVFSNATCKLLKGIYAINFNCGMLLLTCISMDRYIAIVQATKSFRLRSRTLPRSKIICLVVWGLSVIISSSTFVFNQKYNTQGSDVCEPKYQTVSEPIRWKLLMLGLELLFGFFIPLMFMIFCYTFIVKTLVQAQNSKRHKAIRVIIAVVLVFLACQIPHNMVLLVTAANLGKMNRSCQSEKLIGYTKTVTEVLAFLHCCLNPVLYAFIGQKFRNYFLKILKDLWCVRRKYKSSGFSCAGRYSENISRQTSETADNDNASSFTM
# APJ ag = APJ receptor agonism; 330,000 compounds, 0.11% hits; activation, % at 20 µM; CHO-K1 APJ PathHunter beta-arrestin, luminescence; 0% DMSO wells, 100% apelin; AID 2520;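 active = activation more than six SD over the plate average, tested at 20 µM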;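 note: 0% = DMSO alone and 100% = apelin-13 at 10 nM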
#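 Material: CHO-K1 APJ beta-arrestin complementation cell line; Input: cell density 1000 per well; Incubation: compound stimulation 90 min at 25 °C, detection 60 min; Signal: luminescence from split beta-galactosidase complementation, Galacton Star/Emerald II substrate; Controls: DMSO-only wells as negative, 10 nM Apelin-13 as positive control.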
# CXCR6 inh = inhibitors of human CXCR6 receptor; CHO-K1 PathHunter CXCR6 beta-arrestin, luminescence; inhibition, % at 20 µM; 360,000 compounds, 0.36% hits; in the data active = inhibition above about 34%, passing the limit was not always enough;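 note: antagonist mode with CXCL16 agonist at 10 nM final; 0% = 10 nM CXCL16 with DMSO and 100% = unstimulated wells without agonist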
# EBI2 conf = EBI2 (human) antagonism, single concentration confirmation. shares compounds with EBI2 block. EBI2 beta-arrestin luminescence, 7a,25-OHC antagonism. inhibition, % at 5 µM. 2,400 compounds, 29% hits. AID 651997;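 active = inhibition of at least 50%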
# EBI2 agonist = activates EBI2, counter-screen for EBI2 antagonists; activation, % at 5 µM; 2,400 tested, under 10 active; EBI2-expressing cells, agonist mode, luminescence, 60 min; 0% vehicle, 100% 7α,25-dihydroxycholesterol control; shares compounds with EBI2 block;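 active = activation of at least 50%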
# bGal cs = inhibits E. coli beta-galactosidase, counter-screen for EBI2 antagonists; shares compounds with EBI2 block; purified beta-galactosidase, luminescent Galacton Star, 15 min; inhibition, % at 5 µM; 2,400 compounds, 1% hits; AID 652176;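 active = replicate-average signal at least 3 plate SD below neutral wells, shown as high inhibition, flagging enzyme-inhibiting false positives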;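 note: 0% = DMSO wells with enzyme and 100% = wells lacking enzyme; higher means stronger loss of beta-gal luminescence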
# Active calls of the source: *; nt = no result shown. Most compounds without a hit are left out; they make up all but 1.5% or so of the library.
SMILES,EBI2 block,APJ antagonist,CCR6 antag,APJ ag,CXCR6 inh,EBI2 conf,EBI2 agonist,bGal cs
O=C(c1ccc2c(c1)OCO2)N1CCN(S(=O)(=O)c2ccc(Br)cc2Cl)CC1,52.1*,-5.2,8.4,-0.3,1.9,23.5,-1.8,-6.8
COc1cccc(-c2cc(C(=O)N3CCN(S(=O)(=O)c4ccc(Br)cc4)CC3)[nH]n2)c1,57.0*,-11.5,13.9,4.5,-4.0,37.6,1.5,11.1
O=C1Nc2ccc(F)cc2C12Nc1ccccc1-c1nnc(SCc3ccccc3)nc1O2 (configuration not stated),18.6,32.5,30.2,-11.9,5.2,nt,nt,nt
CCN(CC)S(=O)(=O)c1ccc(Nc2ccc(-c3ccc4c(c3)OCCO4)nn2)cc1,48.9*,0.7,-5.7,3.6,-0.1,25.9,-1.2,-12.9
O=C(NCc1ccccc1)c1nncc(-c2ccccc2)n1,-0.2,3.0,13.9,-1.5,3.4,nt,nt,nt
[O-][n+]1onc2c1CCc1c-2nc(-c2ccccc2)n1OCc1ccccc1,48.9*,-16.9,16.5,-3.4,9.2,39.8,0.5,4.0
O=C(NC(c1ccc(F)cc1)c1ccc2ccccc2n1)C1CCN(CCOc2ccc(Cl)cc2Cl)CC1 (configuration not stated),63.9*,nt,nt,nt,4.0,46.8,0.3,1.5
Clc1cccc(Nc2nc(-c3cccnc3)cs2)c1,48.3*,0.2,-7.0,-0.2,-1.0,53.0*,-0.4,7.3
CCc1ccc(N2CC(C(=O)Nc3ccc(S(=O)(=O)N4CCCCC4)cc3)CC2=O)cc1 (configuration not stated),80.6*,1.4,12.3,5.7,6.0,59.9*,-0.6,5.3
Cc1cc(NC(=O)C2(C)CCN2C(C)C)c2ccccc2n1 (configuration not stated),-9.7,nt,nt,nt,-6.2,nt,nt,nt
O=C(/C=C/c1ccccc1)N1CCN(c2ccccn2)CC1,88.0*,8.5,13.0,-2.9,7.1,74.1*,1.0,2.2
O=C(NC1CC(=O)N(c2ccccc2)C1)N1CCN(C(=O)c2ccco2)CC1 (configuration not stated),-12.2,-0.3,5.7,2.8,2.0,nt,nt,nt
COc1ccc(N2C(=O)c3ccccc3NC(=O)C2C(=O)NCCc2ccccc2F)cc1 (configuration not stated),-2.9,nt,nt,nt,nt,nt,nt,nt
Oc1ccc(O)c(C=NNC(=S)NC2CC3CC2C2C=CCC32)c1 (configuration not stated),49.5*,nt,nt,nt,-3.2,24.7,-0.9,-2.5
Cc1ccccc1N1CC(=O)N(c2ccccc2C)CC1=O,-2.6,-3.9,1.2,-0.6,7.2,nt,nt,nt
COCCNC(=O)C1(C)CCN(C(=O)COc2ccc(Cl)cc2Cl)C1 (configuration not stated),2.4,nt,nt,nt,1.7,nt,nt,nt
Cc1cc(C(=O)NCc2ccc(F)cc2)c2ccccc2n1,-1.3,-11.3,10.4,-2.0,10.4,nt,nt,nt
C=CCn1c(SCC(=O)NNC(=O)Nc2ccc(C)cc2)nnc1-c1ccccc1,48.1*,13.0,-10.8,1.6,-2.3,8.2,-1.4,-9.8
c1ccc(CN2CCC3CC2c2ccc(N4CCOCC4)cc23)cc1 (configuration not stated),-8.6,nt,nt,nt,4.0,nt,nt,nt
CC(=O)NCC1(c2ccccc2)CCN(CCCC(=O)c2ccc(F)cc2)CC1,-1.4,nt,nt,nt,1.3,nt,nt,nt
COc1ccc(NC(=S)N2CCN(C(=O)C3CCCO3)CC2)cc1 (configuration not stated),4.6,3.7,-0.4,6.6,3.9,nt,nt,nt
CN1CCN(C2=C(Cl)C(=O)c3ccccc3C2=O)CC1,-13.7,nt,46.8,nt,-6.4,nt,nt,nt
CCOC(=O)c1sc2nc(C)nc(N3CCCCC3C)c2c1C (configuration not stated),18.7,-16.9,2.1,-1.7,2.5,nt,nt,nt
CC(C)c1ccc(C(=O)NCc2ccc(Cl)cc2)cc1,61.1*,5.1,16.0,-2.7,2.5,32.8,0.2,-9.6
Cc1nc2ccccn2c1-c1csc(Nc2cccc(O)c2)n1,8.3,nt,8.8,nt,-3.2,nt,nt,nt

# Source: PubChem BioAssay (Sanford-Burnham Center for Chemical Genomics)
